# Laboratory results taken from ChEMBL document CHEMBL4689842, “EUbOPEN Chemogenomics Library wave 1” (2021).
# Tested on: U2OS
# Test: Multiplex assay against U2OS
# Format: toxicity, cell-based
# Details: human
# Summary of the method: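 Compound was added to live cells that had been stained at seeding with Hoechst33342, BioTracker Green Microtubule Cytoskeleton Dye, MitoTracker Red and Annexin V Alexa Fluor 680, and imaging followed on a CQ1 microscope at 37°C and 5% CO2. CellPathfinder machine-learning gating divided cells into Hoechst high-intensity objects or normal cells, normal cells into healthy, pyknosed or fragmented nuclei, and pyknosed cells into mitotic or apoptotic. Tubulin, mitochondrial-mass and membrane-permeability phenotypes are per cents of healthy-nucleus cells.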
# [1] = 12 h, 1 µM, compound concentration 1 uM, replicate 1
# [2] = 12 h, 1 µM, compound concentration 1 uM, replicate 2
# [3] = 12 h, 10 µM, compound concentration 10 uM, replicate 1
# [4] = 12 h, 10 µM, compound concentration 10 uM, replicate 2
# [5] = 24 h, 1 µM, compound concentration 1 uM, replicate 1
# [6] = 24 h, 1 µM, compound concentration 1 uM, replicate 2
# [7] = 24 h, 10 µM, compound concentration 10 uM, replicate 1
# [8] = 24 h, 10 µM, compound concentration 10 uM, replicate 2
# [9] = 48 h, 1 µM, compound concentration 1 uM, replicate 1
# [10] = 48 h, 1 µM, compound concentration 1 uM, replicate 2
# [11] = 48 h, 10 µM, compound concentration 10 uM, replicate 1
# [12] = 48 h, 10 µM, compound concentration 10 uM, replicate 2
compound,measurement,setting,value
COc1cc(-n2cnc3cc(-c4ccc(Cl)cc4)sc3c2=O)ccc1OCCN1CCCC1,Population Apoptotic (%),[1],45%
same,Population Fragmented Nuclei (%),[1],12%
same,Population Healthy Nuclei (%),[1],70%
same,Population Hoechst High Intensity Objects (%),[1],9%
same,Population Membrane Permeable-Phenotype (%),[1],9%
same,Population Mitochondria Different-Phenotype (%),[1],63%
same,Population Mitotic Cells (%),[1],54%
same,Population Normal (%),[1],90%
same,Population Pyknosed Nuclei (%),[1],16%
same,Population Tubulin-Different-Phenotype (%),[1],65%
same,Total Cell Count,[1],157
same,Population Apoptotic (%),[2],71%
same,Population Fragmented Nuclei (%),[2],11%
same,Population Healthy Nuclei (%),[2],77%
same,Population Hoechst High Intensity Objects (%),[2],16%
same,Population Membrane Permeable-Phenotype (%),[2],10%
same,Population Mitochondria Different-Phenotype (%),[2],44%
same,Population Mitotic Cells (%),[2],28%
same,Population Normal (%),[2],84%
same,Population Pyknosed Nuclei (%),[2],11%
same,Population Tubulin-Different-Phenotype (%),[2],34%
same,Total Cell Count,[2],78
same,Population Apoptotic (%),[3],72%
same,Population Fragmented Nuclei (%),[3],32%
same,Population Healthy Nuclei (%),[3],13%
same,Population Hoechst High Intensity Objects (%),[3],10%
same,Population Membrane Permeable-Phenotype (%),[3],61%
same,Population Mitochondria Different-Phenotype (%),[3],100%
same,Population Mitotic Cells (%),[3],27%
same,Population Normal (%),[3],90%
same,Population Pyknosed Nuclei (%),[3],54%
same,Population Tubulin-Different-Phenotype (%),[3],100%
same,Total Cell Count,[3],144
same,Population Apoptotic (%),[4],26%
same,Population Fragmented Nuclei (%),[4],22%
same,Population Healthy Nuclei (%),[4],57%
same,Population Hoechst High Intensity Objects (%),[4],8%
same,Population Membrane Permeable-Phenotype (%),[4],34%
same,Population Mitochondria Different-Phenotype (%),[4],93%
same,Population Mitotic Cells (%),[4],73%
same,Population Normal (%),[4],91%
same,Population Pyknosed Nuclei (%),[4],19%
same,Population Tubulin-Different-Phenotype (%),[4],97%
same,Total Cell Count,[4],75
same,Population Apoptotic (%),[5],56%
same,Population Fragmented Nuclei (%),[5],6%
same,Population Healthy Nuclei (%),[5],76%
same,Population Hoechst High Intensity Objects (%),[5],6%
same,Population Membrane Permeable-Phenotype (%),[5],8%
same,Population Mitochondria Different-Phenotype (%),[5],45%
same,Population Mitotic Cells (%),[5],43%
same,Population Normal (%),[5],93%
same,Population Pyknosed Nuclei (%),[5],16%
same,Population Tubulin-Different-Phenotype (%),[5],42%
same,Total Cell Count,[5],175
same,Population Apoptotic (%),[6],62%
same,Population Fragmented Nuclei (%),[6],16%
same,Population Healthy Nuclei (%),[6],71%
same,Population Hoechst High Intensity Objects (%),[6],10%
same,Population Membrane Permeable-Phenotype (%),[6],6%
same,Population Mitochondria Different-Phenotype (%),[6],25%
same,Population Mitotic Cells (%),[6],37%
same,Population Normal (%),[6],89%
same,Population Pyknosed Nuclei (%),[6],12%
same,Population Tubulin-Different-Phenotype (%),[6],21%
same,Total Cell Count,[6],83
same,Population Apoptotic (%),[7],95%
same,Population Fragmented Nuclei (%),[7],48%
same,Population Healthy Nuclei (%),[7],3%
same,Population Hoechst High Intensity Objects (%),[7],11%
same,Population Membrane Permeable-Phenotype (%),[7],100%
same,Population Mitochondria Different-Phenotype (%),[7],100%
same,Population Mitotic Cells (%),[7],4%
same,Population Normal (%),[7],88%
same,Population Pyknosed Nuclei (%),[7],47%
same,Population Tubulin-Different-Phenotype (%),[7],100%
same,Total Cell Count,[7],147
same,Population Apoptotic (%),[8],47%
same,Population Fragmented Nuclei (%),[8],24%
same,Population Healthy Nuclei (%),[8],52%
same,Population Hoechst High Intensity Objects (%),[8],14%
same,Population Membrane Permeable-Phenotype (%),[8],42%
same,Population Mitochondria Different-Phenotype (%),[8],89%
same,Population Mitotic Cells (%),[8],52%
same,Population Normal (%),[8],85%
same,Population Pyknosed Nuclei (%),[8],23%
same,Population Tubulin-Different-Phenotype (%),[8],81%
same,Total Cell Count,[8],74
same,Population Apoptotic (%),[9],59%
same,Population Fragmented Nuclei (%),[9],10%
same,Population Hoechst High Intensity Objects (%),[9],3%
same,Population Membrane Permeable-Phenotype (%),[9],7%
same,Population Mitochondria Different-Phenotype (%),[9],28%
same,Population Mitotic Cells (%),[9],40%
same,Population Normal (%),[9],96%
same,Population Pyknosed Nuclei (%),[9],14%
same,Population Tubulin-Different-Phenotype (%),[9],31%
same,Total Cell Count,[9],187
same,Population Apoptotic (%),[10],63%
same,Population Fragmented Nuclei (%),[10],12%
same,Population Healthy Nuclei (%),[10],74%
same,Population Hoechst High Intensity Objects (%),[10],5%
same,Population Membrane Permeable-Phenotype (%),[10],21%
same,Population Mitochondria Different-Phenotype (%),[10],31%
same,Population Mitotic Cells (%),[10],36%
same,Population Normal (%),[10],94%
same,Population Pyknosed Nuclei (%),[10],13%
same,Population Tubulin-Different-Phenotype (%),[10],19%
same,Total Cell Count,[10],79
same,Population Apoptotic (%),[11],97%
same,Population Fragmented Nuclei (%),[11],33%
same,Population Healthy Nuclei (%),[11],7%
same,Population Hoechst High Intensity Objects (%),[11],20%
same,Population Membrane Permeable-Phenotype (%),[11],88%
same,Population Mitochondria Different-Phenotype (%),[11],100%
same,Population Mitotic Cells (%),[11],2%
same,Population Normal (%),[11],79%
same,Population Pyknosed Nuclei (%),[11],59%
same,Population Tubulin-Different-Phenotype (%),[11],100%
same,Total Cell Count,[11],189
same,Population Apoptotic (%),[12],53%
same,Population Fragmented Nuclei (%),[12],25%
same,Population Healthy Nuclei (%),[12],59%
same,Population Hoechst High Intensity Objects (%),[12],5%
same,Population Membrane Permeable-Phenotype (%),[12],56%
same,Population Mitochondria Different-Phenotype (%),[12],96%
same,Population Mitotic Cells (%),[12],46%
same,Population Normal (%),[12],94%
same,Population Pyknosed Nuclei (%),[12],15%
same,Population Tubulin-Different-Phenotype (%),[12],96%
same,Total Cell Count,[12],87
